Experimental data: ChEMBL document CHEMBL3612066, “Design, Synthesis, and Biological Evaluation of Pyrazolo[1,5-a]pyridine-3-carboxamides as Novel Antitubercular Agents” (ACS Med Chem Lett, 2015)
In brackets after ≈: the same amount, converted by molar mass.

How the values were obtained:
[1] = system: Mycobacterium tuberculosis; assay: Antitubercular activity against Mycobacterium tuberculosis H37Rv after 7 days by microplate alamar blue assay; assay type: functional; conditions: 168 h
Outline: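 MIC against Mtb H37Rv by microplate alamar blue assay (MABA); MIC values interpolated by curve fitting.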

[2] = system: Mycobacterium tuberculosis; assay: Antitubercular activity against Mycobacterium tuberculosis H37Ra after 7 days by microplate alamar blue assay; assay type: functional; conditions: 168 h
[3] = system: Vero; assay: Cytotoxicity against African green monkey Vero cells after 72 hrs by CCK8 assay; assay type: cell-based; conditions: Chlorocebus sabaeus
Outline: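 VERO African green monkey kidney cells; growth inhibition read by CCK-8 assay and reported as IC50. Values are means of two or more independent experiments, with variation <20%.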

[4] = system: Mycobacterium tuberculosis; assay: Antitubercular activity against autoluminescent Mycobacterium tuberculosis H37Ra infected in noninvasive BALB/c mouse assessed as bioluminescence intensity by measuring relative light unit at 4 mg/kg, po qd for 6 days; assay type: functional
Outline: (§1)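 Mice were infected intravenously with log-phase, marker-free autoluminescent Mtb H37Ra at 2 × 10^6 CFU per mouse. They were then dosed by oral gavage once daily for 6 consecutive days at 4, 20 or 100 mg/kg/day, with CMC-Na as vehicle. Bioluminescence (RLU) was read in the same live, anesthetized mice every other day and expressed as the RLUdayn/RLUday0 ratio. Mortality was monitored during treatment.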

[5] = system: Mycobacterium tuberculosis; assay: Antitubercular activity against autoluminescent Mycobacterium tuberculosis H37Ra infected in po dosed noninvasive BALB/c mouse assessed as bioluminescence intensity by measuring relative light unit administered qd for 6 days; assay type: functional, organism-based; outline: as §1
[6] = system: Mycobacterium tuberculosis; assay: Antitubercular activity against fluorescent reporter strain of Mycobacterium tuberculosis H37Rv after 5 days by fluorescence assay; assay type: functional, organism-based; conditions: 120 h
Outline: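 A fluorescent reporter strain of Mtb H37Rv was grown in liquid medium under aerobic conditions, and growth was read by fluorescence. MIC, IC50 and IC90 were determined.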

[7] = system: Mycobacterium tuberculosis; assay: Antitubercular activity against autoluminescent Mycobacterium tuberculosis H37Ra infected in noninvasive BALB/c mouse assessed as bactericidal activity by measuring reduction in relative light unit at 100 mg/kg, po qd for 6 days relative to control; assay type: functional; outline: as §1
[8] = system: Mycobacterium tuberculosis; assay: Antitubercular activity against autoluminescent Mycobacterium tuberculosis H37Ra infected in noninvasive BALB/c mouse assessed as bioluminescence intensity by measuring relative light unit at 100 mg/kg, po qd for 6 days; assay type: functional; outline: as §1
[9] = system: Mycobacterium tuberculosis; assay: Antitubercular activity against autoluminescent Mycobacterium tuberculosis H37Ra infected in noninvasive BALB/c mouse assessed as bioluminescence intensity by measuring relative light unit at 20 mg/kg, po qd for 6 days; assay type: functional; outline: as §1
[10] = system: Mycobacterium tuberculosis; assay: Antitubercular activity against autoluminescent Mycobacterium tuberculosis H37Ra infected in noninvasive BALB/c mouse assessed as bactericidal activity by measuring reduction in relative light unit at 100 mg/kg, po qd for 2 days relative to control; assay type: functional; outline: as §1
[11] = system: Mus musculus; assay: Toxicity in autoluminescent Mycobacterium tuberculosis H37Ra infected noninvasive BALB/c mouse assessed as mortality at 4 to 100 mg/kg, po qd for 6 days; assay type: organism-based; conditions: in vivo, 144 h; outline: as §1
[12] = system: Mycobacterium tuberculosis; assay: Antitubercular activity against autoluminescent Mycobacterium tuberculosis H37Ra infected in noninvasive BALB/c mouse assessed as bactericidal activity by measuring reduction in relative light unit at 100 mg/kg, po qd for 4 days relative to control; assay type: functional

| SMILES | MIC [1] [µM] | MIC [2] [µM] | IC50 [3] [nM] | further results |
| --- | --- | --- | --- | --- |
| Cc1nn2cccc(C)c2c1C(=O)NCc1ccc(N2CCC(c3ccc(OC(F)(F)F)cc3)CC2)cc1 | 1.15 (≈ 0.6 µg/mL) | > 19.1 |  |  |
| Cc1nn2c(C)cccc2c1C(=O)NCc1ccc(N2CCC(c3ccc(OC(F)(F)F)cc3)CC2)cc1 | 0.115 (≈ 0.06 µg/mL) | 5.74 (≈ 3 µg/mL) |  |  |
| Cc1ccc2c(C(=O)NCc3ccc(N4CCC(c5ccc(OC(F)(F)F)cc5)CC4)cc3)c(C)nn2c1 | 0.0134 (≈ 0.007 µg/mL) | 0.574 (≈ 0.3 µg/mL) | > 100000 |  |
| O=C(NCc1ccc(N2CCC(c3ccc(OC(F)(F)F)cc3)CC2)cc1)c1c(-c2ccccc2)nn2ccc(Cl)cc12 | 1.55 (≈ 0.936 µg/mL) | > 16.5 |  |  |
| COc1ccn2nc(C)c(C(=O)NCc3ccc(N4CCC(c5ccc(OC(F)(F)F)cc5)CC4)cc3)c2c1 | 0.0111 (≈ 0.00598 µg/mL) | 0.0056 (≈ 0.00302 µg/mL) | > 100000 | RLU [4]: 0.4; Activity [5]: Dose-dependent effect; IC50 [6]: 2.5 nM; IC90 [6]: 5.7 nM; MIC [6]: 0.0056 µM (≈ 0.00302 µg/mL); RLU [7]: 6.5; RLU [8]: 0.15; RLU [9]: 0.19; RLU [10]: 3.6; Activity [11]: Non-toxic; RLU [12]: 5 |
| Cc1nn2ccc(Cl)cc2c1C(=O)NCc1ccc(N2CCC(c3ccc(OC(F)(F)F)cc3)CC2)cc1 | 0.0074 (≈ 0.00402 µg/mL) | 0.0184 (≈ 0.00999 µg/mL) | > 100000 |  |
| Cc1ccn2nc(C)c(C(=O)NCc3ccc(N(C)C)cc3)c2c1 | 0.0868 (≈ 0.028 µg/mL) | 0.31 (≈ 0.1 µg/mL) | > 100000 |  |
| Cc1nn2ccc(-c3ccccc3)cc2c1C(=O)NCc1ccc(N2CCC(c3ccc(OC(F)(F)F)cc3)CC2)cc1 | 0.479 (≈ 0.28 µg/mL) | > 17.1 |  |  |
| CO[C@H]1/C=C/O[C@@]2(C)Oc3c(C)c(O)c4c(O)c(c(/C=N/N5CCN(C)CC5)c(O)c4c3C2=O)NC(=O)/C(C)=C\C=C\[C@H](C)[C@H](O)[C@@H](C)[C@@H](O)[C@@H](C)[C@H](OC(C)=O)[C@@H]1C [RIFAMPIN] | 0.0364 (≈ 0.03 µg/mL) | 0.00364 (≈ 0.003 µg/mL) |  | IC50 [6]: 4.1 nM; IC90 [6]: 6.9 nM; MIC [6]: 0.0065 µM (≈ 0.00535 µg/mL) |
| Cc1nn2ccccc2c1C(=O)NCc1ccc(N2CCC(c3ccc(OC(F)(F)F)cc3)CC2)cc1 | 0.0098 (≈ 0.00498 µg/mL) | 0.59 (≈ 0.3 µg/mL) | > 100000 |  |
| NNC(=O)c1ccncc1 [ISONIAZID] | 2.99 (≈ 0.41 µg/mL) | 0.729 (≈ 0.1 µg/mL) |  |  |
| Cc1nn2ccc(C(C)C)cc2c1C(=O)NCc1ccc(N2CCC(c3ccc(OC(F)(F)F)cc3)CC2)cc1 | 0.0472 (≈ 0.026 µg/mL) | 1.82 (≈ 1 µg/mL) |  |  |
| O=C(NCc1ccc(N2CCC(c3ccc(OC(F)(F)F)cc3)CC2)cc1)c1c(C2CC2)nn2ccc(Cl)cc12 | 0.0176 (≈ 0.01 µg/mL) | 0.176 (≈ 0.1 µg/mL) | > 100000 |  |
| Cc1ccn2nc(C)c(C(=O)NCc3ccc(-c4ccc(OC(F)(F)F)cc4)cc3)c2c1 | 0.0137 (≈ 0.00602 µg/mL) | 0.0068 (≈ 0.00299 µg/mL) | 50700 |  |
| Cc1nn2ccc(C(F)(F)F)cc2c1C(=O)NCc1ccc(N2CCC(c3ccc(OC(F)(F)F)cc3)CC2)cc1 | 0.052 (≈ 0.03 µg/mL) | 1.73 (≈ 1 µg/mL) | > 100000 |  |
| Cc1nn2ccc(C(C)(C)C)cc2c1C(=O)NCc1ccc(N2CCC(c3ccc(OC(F)(F)F)cc3)CC2)cc1 | > 1.77 | > 17.7 |  |  |
| CCc1nc2ccc(Cl)cn2c1C(=O)NCc1ccc(N2CCC(c3ccc(OC(F)(F)F)cc3)CC2)cc1 [TELACEBEC] | 0.0108 (≈ 0.00602 µg/mL) | 0.0054 (≈ 0.00301 µg/mL) | > 100000 |  |
| Cc1ccn2nc(C)c(C(=O)NCc3ccc(C(F)(F)F)cc3)c2c1 | 0.0691 (≈ 0.024 µg/mL) | 0.288 (≈ 0.1 µg/mL) | > 100000 |  |
| Cc1ccn2nc(C)c(C(=O)NCc3ccc(N4CCC(c5ccc(OC(F)(F)F)cc5)CC4)cc3)c2c1 | 0.0077 (≈ 0.00402 µg/mL) | 0.0057 (≈ 0.00298 µg/mL) | > 100000 | IC50 [6]: 5.1 nM; IC90 [6]: 12 nM; MIC [6]: 0.011 µM (≈ 0.00575 µg/mL) |
| CCc1ccn2nc(C)c(C(=O)NCc3ccc(N4CCC(c5ccc(OC(F)(F)F)cc5)CC4)cc3)c2c1 | 0.0112 (≈ 0.00601 µg/mL) | 0.0186 (≈ 0.00998 µg/mL) | > 100000 |  |
| Cc1ccn2nc(C)c(C(=O)NCc3ccc(N4CCC(C(F)(F)F)CC4)cc3)c2c1 | 0.0139 (≈ 0.00598 µg/mL) | 0.0023 (≈ 0.00099 µg/mL) | > 100000 |  |
| Cc1ccn2nc(C)c(C(=O)NCc3ccc(N4CCN(c5ccc(F)cc5)CC4)cc3)c2c1 | 0.0131 (≈ 0.00599 µg/mL) | 0.0066 (≈ 0.00302 µg/mL) | > 100000 | IC50 [6]: 2.5 nM; IC90 [6]: 6.5 nM; MIC [6]: 0.0063 µM (≈ 0.00288 µg/mL) |
| Cc1ccn2nc(C)c(C(=O)NCc3ccc(N4CCCCC4)cc3)c2c1 | 0.0166 (≈ 0.00602 µg/mL) | 0.0276 (≈ 0.01 µg/mL) | > 100000 |  |
| CCc1nn2ccc(Cl)cc2c1C(=O)NCc1ccc(N2CCC(c3ccc(OC(F)(F)F)cc3)CC2)cc1 | 0.0108 (≈ 0.00602 µg/mL) | 0.0538 (≈ 0.03 µg/mL) | > 100000 | IC50 [6]: 31.3 nM; IC90 [6]: 150 nM; MIC [6]: 0.129 µM (≈ 0.0719 µg/mL) |
| O=C(NCc1ccc(N2CCC(c3ccc(OC(F)(F)F)cc3)CC2)cc1)c1cnn2ccc(Cl)cc12 | 0.359 (≈ 0.19 µg/mL) | 18.9 (≈ 10 µg/mL) |  |  |
